Test results as given in ChEMBL document CHEMBL1141802, “Sesquiterpenoid metabolites with antiplasmodial activity from a Caribbean gorgonian coral, Eunicea sp” (J Nat Prod, 2005).
≈ marks a conversion by molar mass, not a printed value. Calls of active or inactive are those of the source. The calls are words filed in the database; no cut-off is given here.

Tests used:
Plasmodium falciparum = experiment: Antimalarial activity against chloroquine-resistant Plasmodium falciparum W2 by Picogreen dye fluorimetry; assay type: functional, organism-based
Procedure, shortened: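 Fluorometric growth-inhibition assay on chloroquine-resistant W2 strain, detecting parasite DNA by PicoGreen intercalation. Result expressed as IC50 in μg/mL.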

[1] = tested on: Mycobacterium tuberculosis; experiment: Antimicrobial activity against Mycobacterium tuberculosis H37Rv at 6.25 ug/mL; assay type: functional, organism-based
[2] = target: Cyclin-dependent kinase 1/cyclin B1 (Homo sapiens) (UniProt P06493+P14635); experiment: Inhibition of Cdc2/cyclin B
Chain of Cyclin-dependent kinase 1/cyclin B1 (Homo sapiens) (P06493 whole entry, looked up): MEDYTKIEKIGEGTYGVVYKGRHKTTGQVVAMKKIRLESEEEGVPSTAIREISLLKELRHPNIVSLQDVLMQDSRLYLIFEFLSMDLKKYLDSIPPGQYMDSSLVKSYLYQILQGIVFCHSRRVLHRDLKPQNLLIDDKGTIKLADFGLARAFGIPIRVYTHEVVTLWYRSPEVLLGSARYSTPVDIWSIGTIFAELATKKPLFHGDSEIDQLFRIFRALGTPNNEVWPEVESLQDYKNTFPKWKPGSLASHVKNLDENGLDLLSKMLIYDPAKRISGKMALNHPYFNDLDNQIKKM
Chain of Cyclin-dependent kinase 1/cyclin B1 (Homo sapiens) (P14635 whole entry, looked up): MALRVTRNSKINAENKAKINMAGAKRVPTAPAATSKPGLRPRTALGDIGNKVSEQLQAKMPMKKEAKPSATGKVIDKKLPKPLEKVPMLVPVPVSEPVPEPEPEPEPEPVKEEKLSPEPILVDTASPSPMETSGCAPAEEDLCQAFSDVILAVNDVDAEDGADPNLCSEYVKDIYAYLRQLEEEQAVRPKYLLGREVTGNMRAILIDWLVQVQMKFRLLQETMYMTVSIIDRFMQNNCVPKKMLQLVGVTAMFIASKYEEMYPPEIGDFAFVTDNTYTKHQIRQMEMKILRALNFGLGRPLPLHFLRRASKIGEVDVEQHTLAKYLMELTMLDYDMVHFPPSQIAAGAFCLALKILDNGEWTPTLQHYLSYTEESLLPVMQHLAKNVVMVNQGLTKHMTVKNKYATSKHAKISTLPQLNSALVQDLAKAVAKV

[3] = tested on: M-phase inducer phosphatase (Cdc25); experiment: Inhibition of Cdc25
MOLT-4 = experiment: Cytotoxicity against human MOLT4 cells; assay type: functional, cell-based
HL-60(TB) = experiment: Cytotoxicity against human HL-60(TB) cells; assay type: functional, cell-based
CCRF-CEM = experiment: Cytotoxicity against human CCRF-CEM cells; assay type: functional, cell-based
[4] = Cytotoxicity against human […] cells; assay type: functional, cell-based
MCF7 = experiment: Cytotoxicity against human MCF7 cells; assay type: functional, cell-based

Compound | IC50 (Plasmodium falciparum) [µg/mL] | Activity [1] | also measured
C=C1CC[C@H](O)[C@@]2(C)CC[C@@H](C(C)=O)[C@@H](OC(=O)/C=C/C(C)(C)O)[C@H]12 | 10 (≈ 28.5 µM) | inactive | –
C=C[C@@]1(C)CCC2=C(C)C(=O)O[C@H]2[C@@H]1C(=C)C | > 50 | – | –
C=C1CC[C@H](O)[C@@]2(C)CC[C@@H]3[C@@H](OC(=O)[C@H]3C)[C@H]12 | 14 (≈ 55.9 µM) | inactive | –
C=C1CC[C@@H](C(C)=O)[C@@H](OC(=O)/C=C/C(C)(C)O)/C=C(\C)CC[C@@H]1O | 14 (≈ 39.9 µM) | – | Activity [2]: inactive; Activity [3]: inactive
C=C1CC[C@@H](C(C)=O)[C@@H](OC(=O)/C=C/C(C)(C)O)/C=C(\C)CCC1=O | 16 (≈ 45.9 µM) | inactive | Activity [2]: inactive; Activity [3]: inactive
C=C[C@@]1(C)CC[C@@H](C(C)=O)[C@@H](OC(=O)/C=C/C(C)(C)O)[C@@H]1C(=C)C | – | inactive | –
C=C1CC[C@@H]2[C@H](/C=C(\C)CC[C@@H]1O)OC(=O)[C@H]2C | 18 (≈ 71.9 µM) | – | IC50 (MOLT-4): 19.6 µg/mL (≈ 78.3 µM); IC50 (HL-60(TB)): 51.5 µg/mL (≈ 206 µM); IC50 (CCRF-CEM): 31.3 µg/mL (≈ 125 µM); IC50 [4]: 90.4 µg/mL (≈ 361 µM); IC50 (MCF7): 82.2 µg/mL (≈ 328 µM)
